Measured values reported in ChEMBL document CHEMBL1909525, “Synthesis and anticonvulsant activity of novel 2,6-diketopiperazine derivatives. Part 1: perhydropyrrole[1,2-a]pyrazines” (Eur J Med Chem, 2011).
Calls of active or inactive are those of the source. The calls are words filed in the database; no cut-off is given here.

Experiments:
Mus musculus [1] = assay: Anticonvulsant activity in albino Carworth Farms No.1 mouse assessed as protection against maximal electroshock-induced seizure at 300 mg/kg, ip after 4 hrs; format: functional, organism-based; design: dose 300 mg/kg
How it was run: (§1)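 Mouse MES test with compound given i.p. (30, 100 or 300 mg/kg) in 0.5% methylcellulose; tested at 0.5 and 4 h. Corneal stimulus of 50 mA at 60 Hz for 0.2 s, electrodes primed with 0.5% butacaine in 0.9% NaCl. Protection is abolition of hindlimb tonic extension; scored as protected/tested.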

Mus musculus [2] = assay: Anticonvulsant activity in albino Carworth Farms No.1 mouse assessed as protection against subcutaneous metrazol-induced seizure at 300 mg/kg, ip after 4 hrs; format: functional, organism-based; design: dose 300 mg/kg
How it was run: (§2)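 Mouse scMET test. Compound given i.p. (30, 100 or 300 mg/kg) in 0.5% methylcellulose. Pentylenetetrazole 85 mg/kg (CD97) given s.c. at 0.5 or 4 h, then mice observed for 30 min. Protection is absence of clonic spasms; scored as protected/tested.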

Mus musculus [3] = assay: Neurotoxicity in albino Carworth Farms No.1 mouse assessed as motor impairment at 30 mg/kg, ip after 4 hrs by rotarod test; format: toxicity, organism-based; design: dose 30 mg/kg, route intraperitoneal; conditions: in vivo
How it was run: (§3)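 Rotorod neurotoxicity in mice at 6 r.p.m. Compound given i.p. (30, 100, 300 mg/kg) in 0.5% methylcellulose; tested at 30 min and 4 h. Impairment is inability to keep equilibrium on the rod for a given time; scored as impaired/tested.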

Mus musculus [4] = assay: Anticonvulsant activity in albino Carworth Farms No.1 mouse assessed as protection against subcutaneous metrazol-induced seizure at 30 mg/kg, ip after 4 hrs; format: functional, organism-based; design: dose 30 mg/kg; how it was run: as §2
Mus musculus [5] = assay: Neurotoxicity in albino Carworth Farms No.1 mouse assessed as motor impairment at 300 mg/kg, ip after 0.5 hrs by rotarod test; format: toxicity, organism-based; design: dose 300 mg/kg, route intraperitoneal; conditions: in vivo; how it was run: as §3
Mus musculus [6] = assay: Neurotoxicity in albino Carworth Farms No.1 mouse assessed as motor impairment at 100 mg/kg, ip after 0.5 hrs by rotarod test; format: toxicity, organism-based; design: dose 100 mg/kg, route intraperitoneal; conditions: in vivo; how it was run: as §3
Mus musculus [7] = assay: Neurotoxicity in albino Carworth Farms No.1 mouse assessed as motor impairment at 300 mg/kg, ip after 4 hrs by rotarod test; format: toxicity, organism-based; design: dose 300 mg/kg, route intraperitoneal; conditions: in vivo; how it was run: as §3
Mus musculus [8] = assay: Anticonvulsant activity in albino Carworth Farms No.1 mouse assessed as protection against subcutaneous metrazol-induced seizure at 100 mg/kg, ip after 4 hrs; format: functional, organism-based; design: dose 100 mg/kg; how it was run: as §2
Mus musculus [9] = assay: Anticonvulsant activity in albino Carworth Farms No.1 mouse assessed as protection against subcutaneous metrazol-induced seizure at 30 mg/kg, ip after 0.5 hrs; format: functional, organism-based; design: dose 30 mg/kg; how it was run: as §2
Mus musculus [10] = assay: Anticonvulsant activity in albino Carworth Farms No.1 mouse assessed as protection against maximal electroshock-induced seizure at 300 mg/kg, ip after 0.5 hrs; format: functional, organism-based; design: dose 300 mg/kg; how it was run: as §1
Mus musculus [11] = assay: Neurotoxicity in albino Carworth Farms No.1 mouse assessed as motor impairment at 30 mg/kg, ip after 0.5 hrs by rotarod test; format: toxicity, organism-based; design: dose 30 mg/kg, route intraperitoneal; conditions: in vivo; how it was run: as §3
Mus musculus [12] = assay: Anticonvulsant activity in albino Carworth Farms No.1 mouse assessed as protection against subcutaneous metrazol-induced seizure at 100 mg/kg, ip after 0.5 hrs; format: functional, organism-based; design: dose 100 mg/kg; how it was run: as §2
Mus musculus [13] = assay: Anticonvulsant activity in albino Carworth Farms No.1 mouse assessed as protection against maximal electroshock-induced seizure at 100 mg/kg, ip after 4 hrs; format: functional, organism-based; design: dose 100 mg/kg; how it was run: as §1
Mus musculus [14] = assay: Anticonvulsant activity in albino Carworth Farms No.1 mouse assessed as protection against maximal electroshock-induced seizure at 30 mg/kg, ip after 0.5 hrs; format: functional, organism-based; design: dose 30 mg/kg; how it was run: as §1
Mus musculus [15] = assay: Anticonvulsant activity in albino Carworth Farms No.1 mouse assessed as protection against maximal electroshock-induced seizure at 100 mg/kg, ip after 0.5 hrs; format: functional, organism-based; design: dose 100 mg/kg; how it was run: as §1
Mus musculus [16] = assay: Anticonvulsant activity in albino Carworth Farms No.1 mouse assessed as protection against subcutaneous metrazol-induced seizure at 300 mg/kg, ip after 0.5 hrs; format: functional, organism-based; design: dose 300 mg/kg; how it was run: as §2
Mus musculus [17] = assay: Anticonvulsant activity in albino Carworth Farms No.1 mouse assessed as protection against maximal electroshock-induced seizure at 30 mg/kg, ip after 4 hrs; format: functional, organism-based; design: dose 30 mg/kg; how it was run: as §1
Rattus norvegicus [18] = assay: Anticonvulsant activity in po dosed albino Sprague-Dawley rat assessed as protection against maximal electroshock-induced seizure after 0.25 hrs; format: functional
How it was run: (§4)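 Rats dosed orally, compound in 0.5% methylcellulose. MES at 150 mA, 60 Hz, 0.2 s; scMET with pentylenetetrazole 70 mg/kg s.c. plus 30 min observation; rotorod for toxicity.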

Rattus norvegicus [19] = species: Rattus norvegicus; assay: Protective index, ratio of TD50 for albino Sprague-Dawley rat to ED50 for albino Sprague-Dawley rat by maximal electroshock-induced seizure test; format: functional
Rattus norvegicus [20] = assay: Anticonvulsant activity in po dosed albino Sprague-Dawley rat assessed as protection against subcutaneous metrazol-induced seizure after 0.25 hrs; format: functional; how it was run: as §4
Mus musculus [21] = species: Mus musculus; assay: Protective index, ratio of TD50 for albino Carworth Farms No.1 mouse to ED50 for albino Carworth Farms No.1 mouse by maximal electroshock-induced seizure test; format: functional
How it was run: (§5)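 Mouse quantification at the time of peak effect, compound given i.p. in 0.5% methylcellulose. Groups of at least eight mice received varied doses until at least two points fell between 100 and 0% response. PI = TD50/ED50 MES.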

Mus musculus [22] = assay: Anticonvulsant activity in ip dosed albino Carworth Farms No.1 mouse assessed as time needs to show peak effect for protection against maximal electroshock-induced seizure; format: functional
Rattus norvegicus [23] = assay: Anticonvulsant activity in po dosed albino Sprague-Dawley rat assessed as time needs to show peak effect for protection against maximal electroshock-induced seizure after 0.25 hrs; format: functional; how it was run: as §4
Mus musculus [24] = assay: Anticonvulsant activity in ip dosed albino Carworth Farms No.1 mouse assessed as protection against maximal electroshock-induced seizure after 0.25 hrs; format: functional; conditions: albino Carworth Farms No.1, ip
How it was run: as §5, with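 “response. ED50 (MES, scMET) and TD50 (rotorod) with 95% CI by probit analysis (Finney).” for “response.”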

[25] = Neurotoxicity in po dosed albino Sprague-Dawley rat assessed as motor impairment after 0.25 hrs by rotarod test; format: toxicity, organism-based; conditions: in vivo; how it was run: as §4
Mus musculus [26] = assay: Anticonvulsant activity in ip dosed albino Carworth Farms No.1 mouse assessed as protection against subcutaneous metrazol-induced seizure after 0.25 hrs; format: functional; conditions: albino Carworth Farms No.1, 0.25 h
How it was run: as §5, with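 “response. ED50 (MES, scMET) and TD50 (rotorod) with 95% CI by probit analysis (Finney).” for “response.”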

Mus musculus [27] = assay: Anticonvulsant activity in ip dosed albino Carworth Farms No.1 mouse assessed as time needs to show peak effect for electric-current for 3 secs-induced seizure after 0.25 hrs by 6Hz minimal clonic seizure test; format: functional
Mus musculus [28] = assay: Anticonvulsant activity in ip dosed albino Carworth Farms No.1 mouse assessed as protection against electric-current for 3 secs-induced seizure after 0.25 hrs by 6Hz minimal clonic seizure test; format: functional; conditions: albino Carworth Farms No.1, ip

Structure (SMILES)	Activity (Mus musculus [1])	Activity (Mus musculus [2])	Activity (Mus musculus [3])	Activity (Mus musculus [4])	Activity (Mus musculus [5])	Activity (Mus musculus [6])	Activity (Mus musculus [7])	Activity (Mus musculus [8])	Activity (Mus musculus [9])	Activity (Mus musculus [10])	Activity (Mus musculus [11])	Activity (Mus musculus [12])	Activity (Mus musculus [13])	Activity (Mus musculus [14])	Activity (Mus musculus [15])	Activity (Mus musculus [16])	Activity (Mus musculus [17])	ED50 (Rattus norvegicus [20]) [mg/kg]	Time (Mus musculus [22]) [h]	Time (Rattus norvegicus [23]) [h]	other results
CN1C(=O)[C@H](c2ccccc2)N2CCC[C@H]2C1=O.Cl	inactive	inactive	Non-toxic	inactive	Toxic	Non-toxic	Non-toxic	inactive	inactive	Active	Non-toxic	inactive	inactive	inactive	inactive	Active	inactive				
Cl.O=C1[C@H](c2ccccc2)N2CCC[C@H]2C(=O)N1Cc1ccccc1	inactive	inactive	Non-toxic	inactive	Non-toxic	Non-toxic	Non-toxic	inactive	inactive	Active	Non-toxic	inactive	inactive	inactive	inactive	inactive	inactive				
O=C1NC(=O)C(c2ccccc2)(c2ccccc2)N1 [PHENYTOIN]																		> 500	1	4	ED50 (Rattus norvegicus [18]): 28.1 mg/kg; Ratio TD50/ED50 (Rattus norvegicus [19]): >36.6; Ratio TD50/ED50 (Mus musculus [21]): 7.3; ED50 (Mus musculus [24]): 5.64 mg/kg; TD50 at 0.25 h [25]: > 1000 mg/kg; ED50 (Mus musculus [26]): > 50 mg/kg
C[C@@H]1C(=O)NC(=O)[C@@H]2CCCN12	inactive	inactive	Non-toxic	inactive	Non-toxic	Non-toxic	Non-toxic	inactive	inactive	inactive	Non-toxic	inactive	inactive	inactive	inactive	inactive	inactive				
COC[C@@H](NC(C)=O)C(=O)NCc1ccccc1 [LACOSAMIDE]																		> 250	0.5	0.5	Time (Mus musculus [27]): 0.5 h; ED50 (Mus musculus [28]): 9.99 mg/kg; ED50 (Mus musculus [24]): 4.46 mg/kg; TD50 at 0.25 h [25]: > 500 mg/kg; ED50 (Mus musculus [26]): > 25 mg/kg
